# From ChEMBL document CHEMBL3862011, “Neuroprotective effects of benzyloxy substituted small molecule monoamine oxidase B inhibitors in Parkinson's disease” (Bioorg Med Chem, 2016)
# Active and inactive are the calls of the source. No cut-off for these calls is given here.
# Legend:
# PC-12 [1] = test: Neuroprotective activity against 6-OHDA-induced toxicity in rat PC12 cells assessed as increase in cell survival preincubated for 24 hrs followed by 6-OHDA addition measured after 24 hrs by MTT assay; type: functional, cell-based
# How it was run: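 PC12 cells in RPMI-1640 with 10% FBS were seeded at 5×10^3 cells/well. After 24 h, compounds at 20 μM were added for 24 h at 37 °C, followed by 6-OHDA (40 μM) or rotenone (1 μM) for 24 h. Viability by MTT (570 nm, reference 630 nm), expressed as percent of untreated control. […] Mean ± SEM.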
# Mus musculus [2] = test: Acute toxicity in Kunming mouse assessed as reduction in body weight at 2000 mg/kg measured for 14 days; type: organism-based; conditions: in vivo, 336 h
# How it was run: (§1)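 Kunming mice (20 ± 2 g), 10 per group, vehicle control group; fasted overnight, single oral dose in 0.5% CMC-Na suspension. Observed continuously for 4 h, intermittently to 24 h, then occasionally to day 14 for behaviour, mortality, food and water intake and body weight; sacrificed under ether on day 14.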
# PC-12 [3] = test: Neuroprotective activity against 6-OHDA-induced apoptosis in rat PC12 cells assessed as necrotic cells at 5 uM after 24 hrs by 7-AAD/annexin V APC staining-based flow cytometric method (reference value: 0.6%); type: functional
# PC-12 [4] = test: Neuroprotective activity against 6-OHDA-induced apoptosis in rat PC12 cells assessed as viable cells at 5 uM after 24 hrs by 7-AAD/annexin V APC staining-based flow cytometric method (reference value: […]); type: functional; conditions: PC-12, 24 h, read-out: Activity
# [5] = Neuroprotective activity against rotenone-induced toxicity in rat PC12 cells assessed as cell survival at 20 uM preincubated for 24 hrs followed by rotenone addition measured after 24 hrs by MTT assay relative to control; type: functional; conditions: PC-12, read-out: Survival
# How it was run: (§2)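 PC12 cells seeded 5×10^3/well, after 24 h given compound at 20 μM for 24 h at 37 °C, then exposed to 6-OHDA (40 μM) or rotenone (1 μM) for 24 h. […] Mean ± SEM of three independent experiments.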
# Mus musculus [6] = test: Acute toxicity in Kunming mouse assessed as abnormal changes in food consumption at 2000 mg/kg measured for 14 days; type: organism-based; conditions: in vivo, 336 h; how it was run: as §1
# PC-12 [7] = test: Neuroprotective activity against rotenone-induced apoptosis in rat PC12 cells assessed as necrotic cells at 10 uM after 24 hrs by 7-AAD/annexin V APC staining-based flow cytometric method (reference value: 48.6%); type: functional
# Mus musculus [8] = test: Acute toxicity in Kunming mouse assessed as mortality at 2000 mg/kg measured for 14 days; type: organism-based; conditions: in vivo, 336 h; how it was run: as §1
# PC-12 [9] = test: Neuroprotective activity against rotenone-induced apoptosis in rat PC12 cells assessed as necrotic cells at 40 uM after 24 hrs by 7-AAD/annexin V APC staining-based flow cytometric method (reference value: 48.6%); type: functional
# PC-12 [10] = test: Neuroprotective activity against 6-OHDA-induced apoptosis in rat PC12 cells assessed as viable cells at 40 uM after 24 hrs by 7-AAD/annexin V APC staining-based flow cytometric method (reference value: […]); type: functional; conditions: PC-12, 24 h, read-out: Activity
# PC-12 [11] = test: Neuroprotective activity against rotenone-induced reactive oxygen species accumulation in rat PC12 cells after 24 hrs by DCFH-DA probe-based flow cytometric method; type: functional, cell-based
# How it was run: (§3)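 PC12 cells were seeded at 2×10^5 cells/well in six-well plates and cultured with or without various concentrations of test samples for 24 h. After washing, they were loaded with DCFH-DA for 30 min at 37 °C in the dark, washed and harvested. DCF fluorescence read by flow cytometry (ex 488/em 525 nm), reported as mean fluorescence intensity.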
# PC-12 [12] = test: Neuroprotective activity against rotenone-induced apoptosis in rat PC12 cells assessed as late apoptotic cells at 20 uM after 24 hrs by 7-AAD/annexin V APC staining-based flow cytometric method (reference value: 9.9%); type: functional
# PC-12 [13] = test: Neuroprotective activity against rotenone-induced apoptosis in rat PC12 cells assessed as necrotic cells at 20 uM after 24 hrs by 7-AAD/annexin V APC staining-based flow cytometric method (reference value: 48.6%); type: functional
# PC-12 [14] = test: Neuroprotective activity against rotenone-induced apoptosis in rat PC12 cells assessed as early apoptotic cells at 40 uM after 24 hrs by 7-AAD/annexin V APC staining-based flow cytometric method (reference value: 2.2%); type: functional
# PC-12 [15] = test: Neuroprotective activity against 6-OHDA-induced apoptosis in rat PC12 cells assessed as decrease in nuclear fragmentation at 20 uM after 24 hrs by Hoechst 33258 staining-based fluorescent inverted microscopic method; type: functional, cell-based
# How it was run: (§4)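 PC12 cells exposed to 6-OHDA or rotenone with test treatment were stained with Hoechst 33258 for 30 min, mounted on glass slides under cover slips, and examined by fluorescent inverted microscopy.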
# PC-12 [16] = test: Neuroprotective activity against rotenone-induced apoptosis in rat PC12 cells at 20 uM preincubated for 24 hrs followed by rotenone addition measured after 24 hrs by 7-AAD/annexin V APC staining-based flow cytometric method; type: functional, cell-based
# PC-12 [17] = test: Neuroprotective activity against 6-OHDA-induced reactive oxygen species accumulation in rat PC12 cells after 24 hrs by DCFH-DA probe-based flow cytometric method; type: functional, cell-based; how it was run: as §3
# PC-12 [18] = test: Neuroprotective activity against 6-OHDA-induced apoptosis in rat PC12 cells assessed as late apoptotic cells at 20 uM after 24 hrs by 7-AAD/annexin V APC staining-based flow cytometric method (reference value: 4.4%); type: functional
# PC-12 [19] = test: Neuroprotective activity against 6-OHDA-induced toxicity in rat PC12 cells assessed as increase in cell viability after 24 hrs by phase-contrast microscopic method; type: functional, cell-based
# How it was run: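 PC12 cells were exposed to 5-40 μM test compound together with 40 μM 6-OHDA or 1 μM rotenone for 24 h. Viability was judged from phase-contrast images against untreated controls.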
# PC-12 [20] = test: Neuroprotective activity against rotenone-induced apoptosis in rat PC12 cells assessed as decrease in nuclear fragmentation at 20 uM after 24 hrs by Hoechst 33258 staining-based fluorescent inverted microscopic method; type: functional, cell-based; how it was run: as §4
# PC-12 [21] = test: Neuroprotective activity against rotenone-induced apoptosis in rat PC12 cells assessed as necrotic cells at 5 uM after 24 hrs by 7-AAD/annexin V APC staining-based flow cytometric method (reference value: 48.6%); type: functional
# PC-12 [22] = test: Neuroprotective activity against rotenone-induced apoptosis in rat PC12 cells assessed as late apoptotic cells at 10 uM after 24 hrs by 7-AAD/annexin V APC staining-based flow cytometric method (reference value: 9.9%); type: functional
# PC-12 [23] = test: Neuroprotective activity against 6-OHDA-induced apoptosis in rat PC12 cells assessed as late apoptotic cells at 5 uM after 24 hrs by 7-AAD/annexin V APC staining-based flow cytometric method (reference value: 4.4%); type: functional
# PC-12 [24] = test: Neuroprotective activity against rotenone-induced apoptosis in rat PC12 cells assessed as early apoptotic cells at 10 uM after 24 hrs by 7-AAD/annexin V APC staining-based flow cytometric method (reference value: 2.2%); type: functional
# [25] = Neuroprotective activity against 6-OHDA-induced toxicity in rat PC12 cells assessed as cell survival at 20 uM preincubated for 24 hrs followed by 6-OHDA addition measured after 24 hrs by MTT assay relative to control; type: functional; conditions: PC-12, read-out: Survival; how it was run: as §2
# Mus musculus [26] = test: Acute toxicity in Kunming mouse assessed as abnormal changes in water consumption at 2000 mg/kg measured for 14 days; type: organism-based; conditions: in vivo, 336 h; how it was run: as §1
structure (smiles),measurement,setting,value
O=C1CCOc2cc(OCc3ccc(F)cc3)ccc21,Activity,PC-12 [1],Dose-dependent effect
same,Activity,Mus musculus [2],Non-Toxic
same,Activity,PC-12 [3],3.8%
same,viability at 5 µM,PC-12 [4],69.3%
same,viability at 20 µM,[5],126%
same,Activity,Mus musculus [6],Non-Toxic
same,Activity,PC-12 [7],30.8%
same,Activity,Mus musculus [8],Non-Toxic
same,Activity,PC-12 [9],25.8%
same,viability at 40 µM,PC-12 [10],90.8%
same,Activity,PC-12 [11],Dose-dependent effect
same,Activity,PC-12 [12],9.5%
same,Activity,PC-12 [13],30.2%
same,Activity,PC-12 [14],2.9%
same,Activity,PC-12 [15],Active
same,Activity,PC-12 [16],Dose-dependent effect
same,Activity,PC-12 [17],Dose-dependent effect
same,Activity,PC-12 [18],0.3%
same,Activity,PC-12 [19],Dose-dependent effect
same,Activity,PC-12 [20],Active
same,Activity,PC-12 [21],33.2%
same,Activity,PC-12 [22],16.1%
same,Activity,PC-12 [23],1.8%
same,Activity,PC-12 [24],5%
same,viability at 20 µM,[25],134%
same,Activity,Mus musculus [26],Non-Toxic
